Bioassay records: PubChem BioAssay, several laboratories
Rin1 Abl inh = inhibitors of Rin1-Abl protein binding, primary screen, biochemical, TR-FRET; actives 0.4% (n = 360,000); Tyrosine-protein kinase ABL1 (Homo sapiens) + Ras and Rab interactor 1 (Homo sapiens), …; inhibition, % at 7.35 µM; in the data active means inhibition above about 5%, passing the limit was not always enough
ATG4B inh = ATG4B protease inhibitors, primary screen, biochemical, fluorescence, uHTS; Cysteine protease ATG4B (Homo sapiens), Q9Y4P1; ATG4B cleavage of LC3-PLA2, NBD-HPC fluorescence, 1 h; inhibition, % at 8.33 µM; actives 0.51% (n = 340,000); AID 504462, 2011; in the data active means inhibition above about 40%
Target sequence (Q9Y4P1 whole entry, looked up): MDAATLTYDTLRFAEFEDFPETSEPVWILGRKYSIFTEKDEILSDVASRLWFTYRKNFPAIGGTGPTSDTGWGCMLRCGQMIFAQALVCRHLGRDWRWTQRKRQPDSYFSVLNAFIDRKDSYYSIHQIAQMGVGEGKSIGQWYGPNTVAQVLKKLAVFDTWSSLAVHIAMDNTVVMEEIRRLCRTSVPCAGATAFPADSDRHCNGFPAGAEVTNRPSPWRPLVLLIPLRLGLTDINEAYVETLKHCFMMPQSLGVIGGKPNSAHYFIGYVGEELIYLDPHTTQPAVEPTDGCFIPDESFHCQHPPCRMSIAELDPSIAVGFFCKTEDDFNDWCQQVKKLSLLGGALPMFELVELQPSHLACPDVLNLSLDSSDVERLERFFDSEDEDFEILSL
UCH37 DUB inh = inhibitors of human UCH37 deubiquitinase, primary screen, biochemical, Ub-AMC cleavage, fluorescence; purified proteasome/UCH37; inhibition, % (no concentration beside the values); actives 0.33% (n = 330,000);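 active means mean inhibition over replicate wells above about 20%, limit read from the data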;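 further: 0% = compound-free wells with enzyme and 100% = wells lacking proteasome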
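Material: human UCH37 enzyme supplied as purified proteasome complex. Measure: % inhibition of Ub-AMC cleavage fluorescence. Medium: pH 7.4 Tris-HCl (50 mM) with ovalbumin, ATP-MgCl2, DTT. Times: 30 min preincubation with enzyme, 25 min cleavage at room temperature. Detection: AMC fluorescence intensity at 355/460 nm.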
TbMetRS inhib = T. brucei MetRS inhibitors, primary screen, biochemical, luminescence | methionyl-tRNA synthetase (Trypanosoma brucei brucei) | purified T. brucei MetRS, ATP depletion, Kinase-Glo luminescence | inhibition, % at 11.9 µM | actives 0.4% (n = 360,000);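 active means inhibition above a per-plate cutoff of the control wells' mean inhibition plus 3 SD, cut at about 5.5% in these data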;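 further: 0% = DMSO wells median and 100% = median of wells with control inhibitor compound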
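Material: parasite MetRS enzyme / Replication: singlicate, one well per compound / Signal: luminescence of leftover ATP / Schedule: 2 h aminoacylation at 25 °C after 15 min preincubation / Medium: HEPES-MgCl2-KCl buffer plus DTT, spermine, BSA, pyrophosphatase / Doses: 11.9 µM single point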
ATG4B confirm = ATG4B protease inhibitors, retest, confirmation, biochemical, fluorescence, single concentration; shares compounds with ATG4B inh; ATG4B protease fluorescent substrate cleavage assay; inhibition, % at 8.33 µM; actives 92% (n = 320); AID 504757, 2011; in the data active means inhibition above about 39%
PLA2 ctr = PLA2 enzyme inhibition, counter-screen for ATG4B inhibitor project, biochemical, single concentration, uHTS hits; inhibition, % at 8.33 µM; purified PLA2, NBD-C6-HPC fluorescence, 45 min; shares compounds with ATG4B inh; actives 66% (n = 1,600); in the data active means inhibition above about 50%
Target sequence (P04054 whole entry, looked up): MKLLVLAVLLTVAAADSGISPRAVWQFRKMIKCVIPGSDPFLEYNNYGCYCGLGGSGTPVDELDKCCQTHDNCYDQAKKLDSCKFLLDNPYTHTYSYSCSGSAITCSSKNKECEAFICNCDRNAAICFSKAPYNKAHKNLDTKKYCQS
* hit, by the source's call; x = not tested or not shown. Rows were chosen to be rich in hits. Some 1.4% of all compounds tested hit in one or more screens of this group.

SMILES	Rin1 Abl inh	ATG4B inh	UCH37 DUB inh	TbMetRS inhib	PLA2 ctr	others
COc1cc(NS(=O)(=O)c2ccc(Nc3nc(-c4cccc([N+](=O)[O-])c4)cs3)cc2)nc(OC)n1	-1	45*	6	0	43	ATG4B confirm=78*
COc1cccc(-c2nnc(SCC(N)=O)n2-c2ccc(Cl)cc2)c1	-2	-3	5	0	x
CC(C)C(NC(=O)CCNC(=O)c1ccc([N+](=O)[O-])cc1)c1nc2ccccc2[nH]1 (stereo not given)	0	-10	0	0	x
Cc1[nH]c2ccccc2c1C(=O)CSC(=S)N(C)C	-1	-17	7	0	x
O=C(Nc1ccc2nc(-c3cccs3)c(-c3cccs3)nc2c1)NC1CC1	-4	72*	-109	0	81*
COc1ccc(-c2ccc(C#N)c(SCC(=O)Nc3sc4c(c3C#N)CCC4)n2)cc1OC	4	73*	-5	0	-4	ATG4B confirm=84*
O=C(NCc1n[nH]c(=S)n1Cc1ccccc1)c1ccccc1	0	2	1	-1	x
COC(=O)C(Cc1ccc(OC(=O)c2ccccc2C)cc1)N1Cc2ccccc2C1=O (stereo not given)	-2	72*	4	-1	76*
Cc1cc(C)cc(NC(=O)c2nnn(Cc3cc(C)ccc3C)c2N)c1	-5	57*	3	-1	78*
Cc1ccc(NC(=O)CSc2nnc(NC(=O)CN3CCOCC3)s2)cc1	-2	-2	1	-1	x
O=C(O)c1cc(O)c2c(c1)[C@H]([C@H]1c3cc(C(=O)O)cc(O)c3C(=O)c3c(O[C@@H]4O[C@H](CO)[C@@H](O)[C@H](O)[C@H]4O)cccc31)c1cccc(OC3O[C@H](CO)[C@@H](O)[C@H](O)[C@H]3O)c1C2=O (stereo not given in full)	12	95*	8	1	-12
S=C(Nc1ccccc1Cl)NC1CCN(Cc2ccccc2)CC1	0	8	-11	0	x
Cc1ccc(C)c(NC(=S)NCCSc2ccc(Cl)cc2)c1	2	15	1	0	x
CC(=C\c1ccccc1)/C=C1/SC(=S)N(CCCC(=O)O)C1=O	2	52*	14	-1	9	ATG4B confirm=78*
CC(C)c1ccc(NC2CCCN(C(=O)c3ccc4nccnc4c3)C2)cc1 (stereo not given)	2	32	x	0	x
O=C(CSc1nc2ccccc2o1)Nc1ccc(N2CCOCC2)c(Cl)c1	0	1	-1	0	x
O=C(CCCOc1ccccc1)N1CCN(S(=O)(=O)c2ccc(Cl)cc2)CC1	1	-5	5	0	x
CCc1ccc(C(=O)Nn2cnc3ccccc3c2=O)cc1	4	6	2	-1	x
Cc1cc(C)cc(-n2c(C)cc(/C=C3\C(=N)N4N=C(CC(C)C)SC4=NC3=O)c2C)c1	1	44*	-66	0	47	ATG4B confirm=46*
c1ccc(-c2csc(NC3CCCCC3)n2)cc1	-2	15	1	0	x
Cc1ccccc1OCC(=O)Nc1cc(S(=O)(=O)N2CCCCC2)ccc1N1CCN(C)CC1	1	46*	4	0	50*
O=C1Nc2ccc(S(=O)(=O)N3CCOCC3)c3cccc1c23	-8	-8	-290	0	x
COc1cccc(NC(=O)CN(C)CC(=O)Nc2cccc(C(F)(F)F)c2)c1	-3	-10	6	-1	x
CC(C)(C)c1ccccc1N=Cc1ccc2ccccc2n1	-1	54*	-2	-1	35	ATG4B confirm=74*
Cc1ccc(NS(=O)(=O)c2cc([N+](=O)[O-])ccc2NNC(=S)Nc2cccc(Cl)c2)c(C)c1	0	88*	6	1	101*
SMILES	Rin1 Abl inh	ATG4B inh	UCH37 DUB inh	TbMetRS inhib	PLA2 ctr	others
CCc1ccc(N2CC(C(=O)Nc3ccc(C)c(S(=O)(=O)N4CCOCC4)c3)CC2=O)cc1 (stereo not given)	0	-8	2	0	x
Cc1nc(NN=Cc2ccccc2)nc(N(C)c2ccccc2)c1[N+](=O)[O-]	x	x	7	x	x
CNC(=O)N1CCN(C(=O)NC)CC1	-1	9	0	0	x
CCCOc1ccc2ccccc2c1/C=N/n1cnnc1	-2	1	x	0	x
Cc1c(Cl)cccc1NC(=S)NCc1ccccc1	2	54*	1	0	70*
CC(=O)Nc1cc(C(=O)N2CCc3ccccc3C2)ccc1Sc1ccc(C)cc1	-1	46*	5	0	53*
O=C1C(NS(=O)(=O)c2cccs2)=C(N2CCOCC2)C(=O)c2ccccc21	-13	-2	9	0	x
COc1ccc(-c2ccc3nccn3c2)cc1	-2	x	x	0	x
Cc1ccc(NC(=O)CSc2ccccc2NC(=O)c2ccccc2)cc1Cl	-1	-5	6	0	x
CCc1nc(N2CCN(C(=S)NCCCOC)CC2)c2c3c(sc2n1)CCCC3	0	72*	5	0	80*
CC(=O)c1nn(-c2ccc(Br)cc2)cc1C(=O)c1ccccc1	4	-12	3	0	x
Cc1ccccc1NC(=S)NCCSc1ccc(Cl)cc1	-4	45*	2	-1	51*
CC1CC(C)CN(C(=O)c2ccc(C(=O)c3ccccc3)cc2)C1 (stereo not given)	2	42*	2	0	44	ATG4B confirm=66*
O=C(COC(=O)c1ccc(O)cc1O)N=c1sccn1Cc1ccccc1Cl	1	43*	-1	0	57*
COc1ccc(C=CC(=O)c2ccc(OCc3ccccc3)c(OC)c2)cc1OC	4	x	x	0	x
O=C(O)CN1C(=O)NC2NC(=O)NC21 (stereo not given)	1	-9	1	-1	x
COc1cc(NC(=S)N2CCN(C(=O)C3CCCO3)CC2)c(OC)cc1Cl (stereo not given)	1	5	0	0	x
O=C(Nc1cccc(Cl)c1N1CCCC1)c1cccc(-c2cc3ccccc3oc2=O)c1	-1	50*	-28	0	25	ATG4B confirm=59*
CC(C)[C@H](NS(=O)(=O)c1ccccc1)C(=O)OCC(=O)Nc1ccccc1Sc1ccccc1	-2	94*	6	-1	92*
COC(=O)C(/C=N/O)NC(=O)c1ccccc1 (stereo not given)	3	2	x	0	x
O=C(CSc1cccc(C(F)(F)F)c1)NC(=O)NCc1ccco1	1	-5	2	0	x
CCOc1cc(NC(=O)c2cccs2)c(OCC)cc1NC(=O)c1cccnc1	0	-3	-63	0	x
Cc1cccc(NC(=S)NCCSc2ccc(Cl)cc2)c1	-4	51*	1	-1	64*
O=C(Cc1cn(Cc2cccc(Cl)c2)c2ccccc12)N1CCCCCC1	-1	50*	6	0	47
